Assay results: ChEMBL document CHEMBL1212805, “Evaluation of WLBU2 peptide and 3-O-octyl-sn-glycerol lipid as active ingredients for a topical microbicide formulation targeting Chlamydia trachomatis” (Antimicrob Agents Chemother, 2010)
Calls of active or inactive are those of the source.

Assays:
Chlamydia trachomatis [1] = experiment: Antibacterial activity against Chlamydia trachomatis serovar L2 at => 3.13 uM after 5 mins relative to control; format: functional
Chlamydia trachomatis [2] = experiment: Antibacterial activity against Chlamydia trachomatis serovar D at 60.0 - 3.75 uM after 5 mins by MCC assay in presence of simulated seminal fluid relative to control; format: functional, organism-based
Procedure, shortened: (§1)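 C. trachomatis serovar EBs (5 × 10⁶ IFU/ml) diluted in 100% VFS (zinc-free for SFS), 100% SFS or 10% HSA, mixed 1:1 with five 4-fold SPG dilutions (final 60 μM/30 mM top; 50% VFS, 50% SFS, 5% HSA). After 5 or 120 min, diluted 1:40, inoculated onto McCoy monolayers. Inclusions stained with anti-LPS/FITC after 36–48 h. Inhibition versus no-drug control in the same fluid; MCC is complete inhibition.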

Chlamydia trachomatis [3] = experiment: Antibacterial activity against Chlamydia trachomatis serovar L2 at 60.0 -3.75 uM after 5 mins by MCC assay in presence of simulated seminal fluid relative to control; format: functional, organism-based
Procedure, shortened: (§2)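 McCoy monolayers seeded 5 × 10⁴ cells/well the day before. Five 4-fold dilutions in SPG (from 120 μM, 60 μM final) mixed 1:1 with EBs (5 × 10⁶ IFU/ml) in VFS, SFS or HSA, giving final 50% VFS, 50% SFS or 5% HSA. After exposure, mix diluted 1:40 in SPG, then inoculated. Inhibition is relative to a no-drug control in the same fluid and exposure time.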

[4] = Cytotoxicity against mouse McCoy cells after 48 hrs at =<60 uM by MTT assay; format: cell-based
Procedure, shortened: (§3)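 Cytotoxicity was tested by running the MCC procedure without inoculum: compound diluted in half with SPG, then diluted 1:40 onto McCoy monolayers and incubated 48 h at 37°C. Read-out by Alamar Blue, MTT and LDH kits. SPG served as negative control and Triton X-100 as positive control. Nontoxic was defined as <10% toxicity in all methods.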

Chlamydia trachomatis [5] = experiment: Antibacterial activity against Chlamydia trachomatis serovar L2 at 60.0 -3.75 uM after 120 mins by MCC assay in presence of simulated seminal fluid relative to control; format: functional, organism-based; procedure, shortened: as §2
Chlamydia trachomatis [6] = experiment: Antibacterial activity against Chlamydia trachomatis serovar L2 at 60.0 - 3.75 uM after 5 mins by MCC assay in presence of simulated vaginal fluid relative to control; format: functional, organism-based; procedure, shortened: as §2
Chlamydia trachomatis [7] = experiment: Antibacterial activity against Chlamydia trachomatis serovar D at 15 uM at pH 7 after 120 mins by MCC assay in presence of sucrose- phosphate-glutamate buffer; format: functional, organism-based
Procedure, shortened: (§4)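 Compounds and EBs were each diluted in SPG at pH 4, 5.5, 7 or 8 and mixed 1:1, so exposure pH was constant. Five 4-fold dilutions were used (top 60 μM peptide, 30 mM lipid). After 5 or 120 min, the mix was diluted 1:40 in pH 7.5 SPG and plated on McCoy cells. Inclusion counts were compared with a no-drug control at the same pH and time.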

Chlamydia trachomatis [8] = experiment: Antibacterial activity against Chlamydia trachomatis serovar D at 3.75 uM at pH 4 after 120 mins by MCC assay in presence of sucrose- phosphate-glutamate buffer; format: functional, organism-based; procedure, shortened: as §4
Chlamydia trachomatis [9] = experiment: Antibacterial activity against Chlamydia trachomatis serovar D at 60.0 - 3.75 uM after 120 mins by MCC assay in presence of human serum albumin relative to control; format: functional, organism-based; procedure, shortened: as §1
Chlamydia trachomatis [10] = experiment: Antibacterial activity against Chlamydia trachomatis serovar E at 60.0 - 3.75 uM after 5 mins by MCC assay in presence of simulated seminal fluid relative to control; format: functional, organism-based; procedure, shortened: as §1
Chlamydia trachomatis [11] = experiment: Antibacterial activity against Chlamydia trachomatis serovar L2 at => 3.13 uM after 120 mins relative to control; format: functional
Chlamydia trachomatis [12] = experiment: Antibacterial activity against Chlamydia trachomatis serovar L2 at 3.75 uM at pH 7 after 120 mins by MCC assay in presence of sucrose-phosphate-glutamate buffer relative to control; format: functional, organism-based; procedure, shortened: as §4
Chlamydia trachomatis [13] = experiment: Antibacterial activity against Chlamydia trachomatis serovar D at 60.0 - 3.75 uM after 5 mins by MCC assay in presence of human serum albumin relative to control; format: functional, organism-based; procedure, shortened: as §1
Chlamydia trachomatis [14] = experiment: Antibacterial activity against Chlamydia trachomatis serovar D at 60.0 - 3.75 uM after 5 mins by MCC assay in presence of simulated vaginal fluid relative to control; format: functional, organism-based; procedure, shortened: as §1
Chlamydia trachomatis [15] = experiment: Antibacterial activity against Chlamydia trachomatis serovar L2 at 3.75 uM at pH 4 after 120 mins by MCC assay in presence of sucrose-phosphate-glutamate buffer relative to control; format: functional, organism-based; procedure, shortened: as §4
Chlamydia trachomatis [16] = experiment: Antibacterial activity against Chlamydia trachomatis serovar L2 at 15 uM at pH 7 after 120 mins by MCC assay in presence of sucrose-phosphate-glutamate buffer relative to control; format: functional, organism-based; procedure, shortened: as §4
[17] = Cytotoxicity against mouse McCoy cells after 48 hrs at =<60 uM by almar blue assay; format: cell-based; procedure, shortened: as §3
Chlamydia trachomatis [18] = experiment: Antibacterial activity against Chlamydia trachomatis serovar D at 3.75 uM at pH 7 after 120 mins by MCC assay in presence of sucrose-phosphate-glutamate buffer relative to contro; format: functional, organism-based; procedure, shortened: as §4
Chlamydia trachomatis [19] = experiment: Antibacterial activity against Chlamydia trachomatis serovar D at 15 uM at pH 4 after 120 mins by MCC assay in presence of sucrose- phosphate-glutamate buffer; format: functional, organism-based; procedure, shortened: as §4
Chlamydia trachomatis [20] = experiment: Antibacterial activity against Chlamydia trachomatis serovar L2 at 60.0 - 3.75 uM after 120 mins by MCC assay in presence of human serum albumin relative to control; format: functional, organism-based; procedure, shortened: as §1
Chlamydia trachomatis [21] = experiment: Antibacterial activity against Chlamydia trachomatis serovar E at 60.0 -3.75 uM after 120 mins by MCC assay in presence of human serum albumin relative to control; format: functional, organism-based; procedure, shortened: as §1
Chlamydia trachomatis [22] = experiment: Antibacterial activity against Chlamydia trachomatis serovar E at 60.0 - 3.75 uM after 120 mins by MCC assay in presence of simulated vaginal fluid relative to control; format: functional, organism-based; procedure, shortened: as §1
Chlamydia trachomatis [23] = experiment: Antibacterial activity against Chlamydia trachomatis serovar E at 60.0 - 3.75 uM after 5 mins by MCC assay in presence of simulated vaginal fluid relative to control; format: functional, organism-based; procedure, shortened: as §1
Chlamydia trachomatis [24] = experiment: Antibacterial activity against Chlamydia trachomatis serovar L2 at 60.0 - 3.75 uM after 120 mins by MCC assay in presence of simulated vaginal fluid relative to control; format: functional, organism-based; procedure, shortened: as §1
Chlamydia trachomatis [25] = experiment: Antibacterial activity against Chlamydia trachomatis serovar D at 60.0 - 3.75 uM after 120 mins by MCC assay in presence of simulated seminal fluid relative to control; format: functional, organism-based; procedure, shortened: as §1
Chlamydia trachomatis [26] = experiment: Antibacterial activity against Chlamydia trachomatis serovar L2 at 60.0 - 3.75 uM after 5 mins by MCC assay in presence of human serum albumin relative to control; format: functional, organism-based; procedure, shortened: as §2
Chlamydia trachomatis [27] = experiment: Antibacterial activity against Chlamydia trachomatis serovar L2 at 50 uM after 120 mins relative to control; format: functional; conditions: serovar L2, 2 h
Procedure, shortened: (§5)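 Serovar L2 EBs (5 × 10⁶ IFU/ml in SPG, pH 7.5) mixed 1:1 with ten 2-fold SPG dilutions (final 50 μM top peptide, 25 mM lipid), exposed 5 or 120 min, diluted 1:40, plated on McCoy cells; fixed with methanol after 36–48 h, anti-LPS/FITC stained. Triplicate wells, three fields each, three independent days; percent inhibition versus no-drug control ± SD.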

Chlamydia trachomatis [28] = experiment: Antibacterial activity against Chlamydia trachomatis serovar E at 60.0 - 3.75 uM after 120 mins by MCC assay in presence of simulated seminal fluid relative to control; format: functional, organism-based; procedure, shortened: as §1
Chlamydia trachomatis [29] = experiment: Antibacterial activity against Chlamydia trachomatis serovar D at 15 uM at pH 7 after 120 mins by MCC assay in presence of sucrose-phosphate-glutamate buffer relative to contro; format: functional, organism-based; procedure, shortened: as §4
Chlamydia trachomatis [30] = experiment: Antibacterial activity against Chlamydia trachomatis serovar D at 60.0 - 3.75 uM after 120 mins by MCC assay in presence of simulated vaginal fluid relative to control; format: functional, organism-based; procedure, shortened: as §1
Chlamydia trachomatis [31] = experiment: Antibacterial activity against Chlamydia trachomatis serovar L2 at 50 uM after 5 mins relative to control; format: functional; conditions: serovar L2, 5 min; procedure, shortened: as §5
Chlamydia trachomatis [32] = experiment: Antibacterial activity against Chlamydia trachomatis serovar E at 60.0 -3.75 uM after 5 mins by MCC assay in presence of human serum albumin relative to control; format: functional, organism-based; procedure, shortened: as §1

In the case of H-RRWVRRVRRWVRRVVRVVRRWVRR-OH, the Activity (Chlamydia trachomatis [1]) is reported as >56%, the Activity (Chlamydia trachomatis [2]) is reported as “inactive” and the Activity (Chlamydia trachomatis [3]) is reported as “inactive”. For the same substance, the Activity [4] was “Non-toxic”, the Activity (Chlamydia trachomatis [5]) was “inactive” and the Activity (Chlamydia trachomatis [6]) was “inactive”. For the same substance, the Activity (Chlamydia trachomatis [7]) was “inactive”, the Activity (Chlamydia trachomatis [8]) was “inactive” and the Activity (Chlamydia trachomatis [9]) was “inactive”. For the same substance, the Activity (Chlamydia trachomatis [10]) was “inactive”, the Activity (Chlamydia trachomatis [11]) was >97% and the Activity (Chlamydia trachomatis [12]) was “inactive”. For the same substance, the Activity (Chlamydia trachomatis [13]) was “inactive”, the Activity (Chlamydia trachomatis [14]) was “inactive” and the Activity (Chlamydia trachomatis [15]) was “inactive”. For the same substance, the Activity (Chlamydia trachomatis [16]) was “inactive”, the Activity [17] was “Non-toxic” and the Activity (Chlamydia trachomatis [18]) was “inactive”. For the same substance, the Activity (Chlamydia trachomatis [19]) was “inactive”, the Activity (Chlamydia trachomatis [20]) was “inactive” and the Activity (Chlamydia trachomatis [21]) was “inactive”. The Activity (Chlamydia trachomatis [22]) was “inactive”, the Activity (Chlamydia trachomatis [23]) was “inactive” and the Activity (Chlamydia trachomatis [24]) was “inactive”. The Activity (Chlamydia trachomatis [25]) was “inactive”, the Activity (Chlamydia trachomatis [26]) was “inactive” and the inhibition at 50 µM (Chlamydia trachomatis [27]) was 99.9%. The Activity (Chlamydia trachomatis [28]) was “inactive”, the Activity (Chlamydia trachomatis [29]) was “inactive” and the Activity (Chlamydia trachomatis [30]) was “inactive”. The inhibition at 50 µM (Chlamydia trachomatis [31]) was 89.3% and the Activity (Chlamydia trachomatis [32]) was “inactive”.
